Measurements: ChEMBL document CHEMBL1687834, “Identification and characterization of persistent intracellular human immunodeficiency virus type 1 integrase strand transfer inhibitor activity” (Antimicrob Agents Chemother, 2011)
Activity calls are given as the source filed them. The rule behind the calls is not given here.

Experiments:
[1] = test system: Human immunodeficiency virus 1; experiment: Antiviral activity against HIV1 NL4-3.Luc in human PBMC assessed as infectivity treated for 24 hrs by luciferase assay; type: functional, organism-based; conditions: Human immunodeficiency virus 1, 24 h
[2] = test system: Human immunodeficiency virus 1; experiment: Ratio of EC50 for HIV1 NL4-3.Luc assessed as infectivity using human PBMC pretreated for 24 hrs followed by exposed to virus after compound washout to standard EC50 for HIV1 NL4-3.Luc; type: functional
[3] = test system: Human immunodeficiency virus 1; experiment: Antiviral activity against HIV1 NL4-3.Luc in human MDM assessed as infectivity treated for 24 hrs by luciferase assay; type: functional, organism-based; conditions: Human immunodeficiency virus 1, 24 h
[4] = test system: Human immunodeficiency virus 1; experiment: Antiviral activity against HIV1 NL4-3.Luc assessed as infectivity using human MDM pretreated for 24 hrs followed by exposed to virus after compound washout measured after 2 to 3 days by luciferase assay; type: functional, organism-based
[5] = test system: Human immunodeficiency virus 1; experiment: (§1) Antiviral activity against single-round HIV1 NLX.Lux-R harboring inactivating mutations in env, vpr and carries firefly luciferase gene in place of nef assessed as level of infection using human HeLaT4 cells pretreated for 24 hrs followed by exposed to virus immediately after 3 times compound washout; type: functional, organism-based; conditions: Human immunodeficiency virus 1, HeLaT4
How it was run: (§2)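 HeLa-T4 cells pretreated 24 h with 100× EC95 drug, washed three times, then infected with VSV-G-pseudotyped HIV-Luc at 0, 2, 4, 8 or 12 h after washing. Virus removed by three washes at 2 h; lysis at 48 h. Luciferase normalized to protein, percent of no-drug control, Student's t test. Washout EC50 from immediate infection; ratio to standard EC50; ≥3 experiments in duplicate.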

[6] = Drug uptake in human HeLaT4 cells assessed as compound persist measured after 3 times washout at 100 time EC95 for HIV1 for 24 hrs; type: ADME, cell-based; conditions: helat4, 24 h; how it was run: as §2
[7] = test system: Human immunodeficiency virus 1; experiment: Antiviral activity against HIV1 NL4-3.Luc assessed as infectivity using human PBMC pretreated for 24 hrs followed by exposed to virus after compound washout measured after 2 to 3 days by luciferase assay; type: functional, organism-based
[8] = test system: Human immunodeficiency virus 1; experiment: (§3) Antiviral activity against single-round HIV1 NLX.Lux-R harboring inactivating mutations in env, vpr and carries firefly luciferase gene in place of nef assessed as level of 2 mins magnetic nanopartials-medated infection in human HeLaT4 cells treated for 1 measured after of 3 times compound washout and rewashed 48 hrs post infection by time-of-addition pulse assay; type: functional
How it was run: (§4)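 Pulse time-of-addition: dialysed virus preincubated with magnetite nanoparticles, added to HeLa-T4 cells, 2 min under ~1 T magnetic field, then washed. At set times after infection, cells pulsed 1 h with 100× EC95 drug, washed three times and cultured drug-free. Lysis at 48 h postinfection; luciferase given as percent of no-drug control.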

[9] = Selectivity index, ratio of CC50 for human HeLa-T4 cells to EC50 for single-round HIV1 NLX.Lux-R harboring inactivating mutations in env, vpr and carries firefly luciferase gene in place of nef; type: toxicity, cell-based; conditions: read-out: Ratio CC50/EC50
How it was run: (§5)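 HeLa-T4 cells infected in duplicate for 2 h with 105 RT-cpm VSV-G-pseudotyped HIV-Luc (MOI ~0.01) with serial drug dilutions, washed and re-fed with the same drug. Luciferase normalized to total protein at 48 h, minus matched integrase-mutant N/N-Luc background. EC50/EC95 by GROWTH fit, ≥3 experiments; CC50 by WST-1 on HeLa-T4; SI = CC50/EC50.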

[10] = test system: Human immunodeficiency virus 1; experiment: as §1, with “Ratio of EC50 for” for “Antiviral activity against”, “washout to standard EC50 for HIV1 NLX.Lux-R” for “washout”; type: functional; how it was run: as §2
[11] = test system: Human immunodeficiency virus 1; experiment: Antiviral activity against single-round HIV1 NLX.Lux-R harboring inactivating mutations in env, vpr and carries firefly luciferase gene in place of nef infected in human HeLa-T4 cells assessed as luciferase activity after 48 hrs […]; type: functional, organism-based; conditions: Human immunodeficiency virus 1, HeLaT4, 48 h; how it was run: as §5
[12] = Cytotoxicity against human HeLaT4 cells by WST-1 assay; type: cell-based
How it was run: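 HeLa-T4 cells grown in DMEM with 10% FBS, 100 IU/ml penicillin and 100 μg/ml streptomycin; drug cytotoxicity measured by WST-1 read-out, with drugs tested up to 100 μM; 50% cytotoxic concentration (CC50) reported.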

[13] = test system: Human immunodeficiency virus 1; experiment: Ratio of EC50 for HIV1 NL4-3.Luc assessed as infectivity using human MDM pretreated for 24 hrs followed by exposed to virus after compound washout to standard EC50 for HIV1 NL4-3.Luc; type: functional
[14] = test system: Human immunodeficiency virus 1; experiment: as §1, with “pretreated at 100 time EC95” for “pretreated”, “virus” for “virus immediately”, “after 12 hrs of” for “after”, “washout relative to untreated control cells” for “washout”; type: functional, organism-based; how it was run: as §2
[15] = test system: Human immunodeficiency virus 1; experiment: Antiviral activity against single-round HIV1 NLX.Lux-R harboring inactivating mutations in env, vpr and carries firefly luciferase gene in place of nef infected in human HeLa-T4 cells assessed as time required to 50% inhibition of infection at 100 times EC95 by time-of-addition assay; type: functional
How it was run: (§6)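 Time-of-addition: drug at 10× or 100× EC95 added to HIV-Luc-infected HeLa-T4 cultures at set times after infection. Lysis at 48 h; luciferase as percent of no-drug cells. The time giving 50% inhibition versus the no-drug control was read from the curves.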

[16] = test system: Human immunodeficiency virus 1; experiment: as §3, with “suppression” for “level”, “nanopartials-medated residual” for “nanopartials-medated”, “treated at 100 time EC95” for “treated”, “after 11 hrs” for “after”, “assay relative to untreated control” for “assay”; type: functional; how it was run: as §4
[17] = test system: Human immunodeficiency virus 1; experiment: Antiviral activity against single-round HIV1 NLX.Lux-R harboring inactivating mutations in env, vpr and carries firefly luciferase gene in place of nef infected in human HeLa-T4 cells assessed as inhibition of 2 mins magnetic nanopartials-medated infectivity after 48 hrs luciferase assay; type: functional, organism-based; conditions: for EC50: Human immunodeficiency virus 1, HeLaT4
How it was run: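 HeLa-T4 cells infected with virus dialysed against HS buffer (pH 7.3, 24 h, 4°C), plus 1.5% FBS, preincubated 5 min with 0.5 mg/ml magnetite nanoparticles. Added at 1:13 (vol/vol) final, 2 min under ~1 T, washed three or four times. Incubated at 37°C; luciferase read at 48 h.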

[18] = test system: Human immunodeficiency virus 1; experiment: Antiviral activity against single-round HIV1 NLX.Lux-R harboring inactivating mutations in env, vpr and carries firefly luciferase gene in place of nef infected in human HeLa-T4 cells assessed as time required to 50% inhibition of infection at 10 times EC95 by time-of-addition assay; type: functional; how it was run: as §6
[19] = test system: Human immunodeficiency virus 1; experiment: Antiviral activity against single-round HIV1 NLX.Lux-R harboring inactivating mutations in env, vpr and carries firefly luciferase gene in place of nef infected in human HeLa-T4 cells assessed as time required to cause 50% loss in compound potency at 10 times EC95 by time-of-addition assay; type: functional; how it was run: as §6
[20] = test system: Human immunodeficiency virus 1; experiment: as §1, with “pretreated at 100 time EC95” for “pretreated”, “virus” for “virus immediately”, “after 2 to 4 hrs of” for “after”, “washout relative to untreated control cells” for “washout”; type: functional; how it was run: as §2
[21] = test system: Human immunodeficiency virus 1; experiment: as §1, with “pretreated at 100 time EC95” for “pretreated”, “washout relative to untreated control cells” for “washout”; type: functional; how it was run: as §2
[22] = test system: Human immunodeficiency virus 1; experiment: as §3, with “nanopartials-medated residual” for “nanopartials-medated”, “treated at 100 time EC95” for “treated”, “after 3 hrs” for “after”; type: functional; how it was run: as §4
[23] = test system: Human immunodeficiency virus 1; experiment: as §3, with “treated at 100 time EC95” for “treated”, “after 3 hrs” for “after”, “assay relative to untreated control at 4 hr time point” for “assay”; type: functional; how it was run: as §4
[24] = test system: Human immunodeficiency virus 1; experiment: as §1, with “pretreated at 100 time EC95” for “pretreated”, “virus” for “virus immediately”, “after 8 hrs of” for “after”, “washout relative to untreated control cells” for “washout”; type: functional, organism-based; how it was run: as §2

Row | SMILES | EC50 [1] [nM] | EC95 [1] [µM] | Ratio EC50 [2] | EC50 [3] [nM] | EC95 [3] [µM] | EC50 [4] [nM] | EC50 [5] [µM] | Drug uptake [6] | EC50 [7] [nM] | selectivity ratio [9] | Ratio EC50 [10] | EC50 [11] [nM] | EC95 [11] [µM] | CC50 [12] [µM] | Ratio EC50 [13] | Activity [14] | Time [15] [h] | fold change (FC) [16] | Time [19] [h] | Activity [21] | other results
1 | CC(C)OC(=O)OCOP(=O)(CO[C@H](C)Cn1cnc2c(N)ncnc21)OCOC(=O)OC(C)C.O=C(O)/C=C/C(=O)O [TENOFOVIR DISOPROXIL FUMARATE] | 46 | 0.72 | 1.2 | 28 | 0.52 | 34 | 0.12 | Active | 55 | 11700 | 4 | 2.9 | 0.037 | 34 | 1.2 | Active |  |  |  |  | EC99.6 [8]: 0.95 µM
2 | COc1cc2c(cc1Cc1cccc(Cl)c1F)c(=O)c(C(=O)O)cn2[C@H](CO)C(C)C [ELVITEGRAVIR] | 0.3 | 0.0074 | 120 | 0.5 | 0.0082 | 25 | 0.06 |  | 36 | 11700 | 20.7 | 2.9 | 0.037 | 34 | 50 | Active | 11.3 | 2 | 11.1 |  | Activity [17]: Dose-dependent effect; EC50 [17]: 3400 nM; Time [18]: 10.1 h; EC98.6 [8]: 75 nM
3 | Cc1nnc(C(=O)NC(C)(C)c2nc(C(=O)NCc3ccc(F)cc3)c(O)c(=O)n2C)o1 [RALTEGRAVIR] | 2.4 | 0.048 | 1375 | 4.3 | 0.08 | 4900 | 4.6 |  | 3300 | > 1300 | 547.6 | 77 | 0.81 | > 100 | 1140 |  | 12.7 | 2 | 10.2 | 19% | Activity [20]: 50%; Time [18]: 10.5 h; EC91 ([8]; Human immunodeficiency virus 1, HeLaT4): 0.073 µM; Activity [22]: 9%
4 | O=C1Nc2ccc(Cl)cc2[C@@](C#CC2CC2)(C(F)(F)F)O1 [EFAVIRENZ] |  |  |  |  |  |  |  |  |  | 31800 |  | 1.1 | 0.008 | 35 |  |  |  |  |  |  | Activity [17]: Dose-dependent effect; EC50 [17]: 1000 nM
5 | Cc1ccnc2c1NC(=O)c1cccnc1N2C1CC1 [NEVIRAPINE] | 41 | 0.69 | >2439 | 27 | 0.64 | > 100000 | > 100 | Not Active | > 100000 | > 1370 | >1370 | 73 | 0.68 | > 100 | >3703 |  |  |  | 7.2 | inactive | Activity [23]: 23%
6 | Cc1cn([C@H]2C[C@H](N=[N+]=[N-])[C@@H](CO)O2)c(=O)[nH]c1=O [ZIDOVUDINE] |  |  |  |  |  |  | 4.6 | Active |  | > 11900 | 59.7 | 8.4 | 0.09 | > 100 |  |  |  |  | 4.8 | 18% | Activity [20]: 40%; Activity [24]: inactive
